In PubChem BioAssay one finds viability, differential viability (reversal) and inhibition data, which are given here for 18 compounds.

Calls of active or inactive are those of the source.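 The calls were made as follows, unless noted: active = viability at or below 30% in both replicate assays; inconclusive = viability at or below 30% in just one of the two assays; inactive = the rest.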

The nature of test [1]: SK-BR-3 cell growth inhibitors, pilot screen, 24 h, human (AID 572;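 active = viability at or below 10% of carrier control in both of two separate runs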;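 also: compound exposure lasted between 18 and 24 h rather than exactly 24 h; 100% = carrier-treated control wells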). As to conditions: SK-BR-3 viability, CellTiter-Glo luminescence, at 10 µM, stronger effect = lower value. (In general: Cellular ATP, detected with luciferase, serves as a proxy for viable cell number.)
Test [2] can be described thus: HUVEC growth inhibition – cell-based, human, primary screen (AID 575).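 Also: 100% = median of untreated cell wells with 0.1% DMSO on each plate.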 As to conditions: HUVEC proliferation, CellTiter-Glo luminescence, 72 h; at 10 µM; stronger effect = lower value. The method in brief: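 Test system – primary HUVEC, no more than 12 passages · Dosing – one dose, 10 µM final, 0.1% DMSO · Times – 72 h treatment at 37 °C · Measured by – ATP-based CellTiter-Glo luminescent read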

Test [3] is described as follows: growth inhibitors of H69AR lung tumor, primary screen, human, duplicate replicates (AID 580;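 active = viability at or under a set limit in both replicates, limit being median viability minus 3 SD, cut at about 48% in these data, passing the limit was not always enough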;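 also: 100% = mean luminescence of untreated wells and 0% = no signal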). As to conditions: H69AR lung tumor cells viability, ATP luminescence, 72 h; at 10 µM; stronger effect = lower value.
Test [4] is described as follows: reversal of MRP1-mediated doxorubicin resistance, pilot screen, H69AR cells, doxorubicin co-treatment (AID 601;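 active = viability loss from added drug above about 55%, and viability with drug at most 40%, in both replicates, limit read from the data, passing the limit was not always enough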). As to conditions: CellTiter-Glo, 72 h, at 10 µM; for differential viability (reversal): stronger effect = higher value.
A short description of test [5]: 384-well plate pilot, post-Golgi transport modulator project, inhibition of yeast transport mutant growth (AID 636; in the data active = inhibition above about 31%). The following applies: absorbance 615 nm, about 18 h, stronger effect = higher value.
Test [6] in a line: growth suppression of yeast trafficking mutant, preliminary HTS, modulators of trafficking downstream of Golgi apparatus project, 1536-format plate, OD 615 nm (AID 637; in the data active = inhibition above about 30%). As to conditions: yeast transport mutant growth, absorbance 615 nm, 18 h; stronger effect = higher value.
[7] abbreviates: H69AR cells + 2 uM doxorubicin, measured here: viability with 2 uM doxorubicin, stronger effect = lower value.
The mark [8] stands for this setting: H69AR cells, compound alone cytotoxicity.

On to `Cn1c(=O)c2c(ncn2CC(O)CO)n(C)c1=O` (centres undefined), for which the viability (as a rule, a read-out of living cells in per cent, often relative to untreated cells) is 117% (inactive) in test [1]; 92.8% (inactive) in test [2]; 107% (inactive) in test [3]; 95% in test [4] (setting [7]); 107% in test [4] (setting [8]). The differential viability (reversal) in test [4] (H69AR cells + 2 uM doxorubicin) was 12.3% (inactive). The inhibition (commonly the drop in the measured response relative to a control, in per cent) in test [5] was -5.45% (inactive); in test [6], 3% (inactive).

Regarding `COc1cc2c(C#N)c(N3CCOCC3)nc(N)c2c(N)n1`, the viability was 85% (inactive) in test [1]; 90% (inactive) in test [2]; 75.2% (inactive) in test [3]; 67% in test [4] (setting [7]); 75.2% in test [4] (setting [8]). Also, in test [4] (H69AR cells + 2 uM doxorubicin), the differential viability (reversal) was 8.29% (inactive). In addition, the inhibition was -0.13% (inactive) in test [5] and 0.82% (inactive) in test [6].

For `COc1cccc(CC(=O)Nn2c(C)nc3ccccc3c2=O)c1`, the viability is 83% (inactive) in test [1]; 115% (inactive) in test [2]; 99.3% (inactive) in test [3]; 87.5% in test [4] (setting [7]); 99.3% in test [4] (setting [8]). In addition, in test [4] (H69AR cells + 2 uM doxorubicin), the differential viability (reversal) was 11.8% (inactive). Besides, the inhibition in test [5] was -3.07% (inactive); in test [6], -5.27% (inactive).

For the compound `Cc1cc(=O)n2nc(N3CCC(C(=O)N4CCN(Cc5ccccc5)CC4)CC3)sc2n1`, the viability in test [1] was 97% (inactive); in test [2], 108% (inactive); in test [3], 91.1% (inactive); in test [4] (setting [7]), 84.1%; in test [4] (setting [8]), 91.1%. Besides, in test [4] (H69AR cells + 2 uM doxorubicin), the differential viability (reversal) was 7.01% (inactive). In addition, the inhibition in test [5] is -3.24% (inactive); in test [6] it was -1.27% (inactive).

For the compound `COC(=O)[C@H](C)NC(=O)Nc1cccc(C(F)(F)F)c1`, the viability in test [1] was 145% (inactive); in test [2] it was 97.2% (inactive); in test [3] it was 89.9% (inactive); in test [4] (setting [7]) it was 95.7%; in test [4] (setting [8]), 89.9%. In test [4] (H69AR cells + 2 uM doxorubicin), the differential viability (reversal) is -5.75% (inactive). Further, the inhibition in test [5] is -0.96% (inactive); in test [6], 30% (active).

Consider `Cc1cc(C)n(C(C)n2nc(C)cc2C)n1`, for which the viability is 107% (inactive) in test [1]; 103% (inactive) in test [2]; 87.8% (inactive) in test [3]; 78.8% in test [4] (setting [7]); 87.8% in test [4] (setting [8]). Moreover, in test [4] (H69AR cells + 2 uM doxorubicin), the differential viability (reversal) was 9.01% (inactive). Further, the inhibition in test [5] was -7.87% (inactive); in test [6] it was -0.91% (inactive).

On to `COc1ccc(NC(=O)CCc2ccccc2)cc1NC(=O)c1ccco1`, for which the viability in test [1] was 64% (inactive); in test [2], 58.4% (inactive); in test [3], 56.6% (inactive); in test [4] (setting [7]), 77.2%; in test [4] (setting [8]), 56.6%. Also, the differential viability (reversal) in test [4] (H69AR cells + 2 uM doxorubicin) is -20.6% (inactive). Moreover, the inhibition in test [5] was -7.12% (inactive); in test [6], 9.68% (inactive).

`CCOc1ccc(NC(=O)CSc2nc3cccnc3n2CC)cc1`: the viability in test [1] was 103% (inactive); in test [2], 114% (inactive); in test [3], 81.4% (inactive); in test [4] (setting [7]) it was 82.2%; in test [4] (setting [8]) it was 81.4%. Further, the differential viability (reversal) in test [4] (H69AR cells + 2 uM doxorubicin) is -0.765% (inactive). In addition, the figures for the inhibition in test [5] and in test [6] were -3.77% (inactive) and 4.1% (inactive), respectively.

`O=S(=O)(c1ccc2c(c1)OCCO2)N1CCN(Cc2ccc3c(c2)OCO3)CC1`: the viability was 112% (inactive) in test [1]; 105% (inactive) in test [2]; 88.4% (inactive) in test [3]; 95.1% in test [4] (setting [7]); 88.4% in test [4] (setting [8]). For the same compound, the differential viability (reversal) in test [4] (H69AR cells + 2 uM doxorubicin) was -6.71% (inactive). Besides, the inhibition in test [5] is -3.24% (inactive); in test [6] it was 1.09% (inactive).

On to `CC1(C)S[C@@H]2[C@H](NC(=O)C(C(=O)O)c3ccccc3)C(=O)N2[C@H]1C(=O)O` (some centres undefined), for which the viability in test [1] was 87% (inactive); in test [2] it was 73.9% (inactive); in test [3], 107% (inactive); in test [4] (setting [7]), 103%; in test [4] (setting [8]) it was 107%. In addition, the differential viability (reversal) in test [4] (H69AR cells + 2 uM doxorubicin) is 3.92% (inactive). The inhibition in test [5] is -1.43% (inactive); in test [6], -2.67% (inactive).

As to `CCOC(=O)C1CSC(CC(=O)Nc2ccc(Cl)cc2)C(=O)N1` (centres undefined), the viability in test [1] was 86% (inactive); in test [2], 111% (inactive); in test [3], 103% (inactive); in test [4] (setting [7]), 91.4%; in test [4] (setting [8]), 103%. In addition, the differential viability (reversal) in test [4] (H69AR cells + 2 uM doxorubicin) was 11.6% (inactive). The inhibition was 0% (inactive) in test [5] and -3.64% (inactive) in test [6].

In the case of `COC(=O)c1sccc1NC(=O)c1ccco1`, the viability in test [1] was 109% (inactive); in test [2], 92.3% (inactive); in test [3] it was 96.3% (inactive); in test [4] (setting [7]) it was 102%; in test [4] (setting [8]), 96.3%. In addition, the differential viability (reversal) in test [4] (H69AR cells + 2 uM doxorubicin) was -5.95% (inactive). For the same compound, the inhibition in test [5] was -6.71% (inactive); in test [6], 7.27% (inactive).

For the compound `CCO/C([O-])=N/c1c[n+](N2CCOCC2)no1`, the viability was 81% (inactive) in test [1]; 95.9% (inactive) in test [2]; 86.7% (inactive) in test [3]; 90% in test [4] (setting [7]); 86.7% in test [4] (setting [8]). Also, the differential viability (reversal) in test [4] (H69AR cells + 2 uM doxorubicin) was -3.3% (inactive). For the same compound, the inhibition is 1.3% (inactive) in test [5] and 2.33% (inactive) in test [6].

As to `Cc1noc(C)c1CSc1nc2ccccc2s1`, the viability is 82% (inactive) in test [1]; 80.8% (inactive) in test [2]; 67.8% (inactive) in test [3]; 70.9% in test [4] (setting [7]); 67.8% in test [4] (setting [8]). For the same compound, the differential viability (reversal) in test [4] (H69AR cells + 2 uM doxorubicin) is -3.12% (inactive). In addition, the inhibition in test [5] was -1.43% (inactive); in test [6], -4.1% (inactive).

In the case of `O=C(NCCCN1CCCC1=O)C1CCN(S(=O)(=O)N2CCOCC2)CC1`, the viability in test [1] was 90% (inactive); in test [2] it was 118% (inactive); in test [3], 100% (inactive); in test [4] (setting [7]), 94.8%; in test [4] (setting [8]) it was 100%. In addition, the differential viability (reversal) in test [4] (H69AR cells + 2 uM doxorubicin) is 5.27% (inactive). The inhibition in test [5] was 5.41% (inactive); in test [6], -1.45% (inactive).

For the compound `Cc1[nH]c2ccc(F)cc2c(=O)c1SC(F)(F)C(F)C(F)(F)F` (centres undefined), the viability is 72% (inactive) in test [1]; 92.5% (inactive) in test [2]; 83.3% (inactive) in test [3]; 97.6% in test [4] (setting [7]); 83.3% in test [4] (setting [8]). Moreover, in test [4] (H69AR cells + 2 uM doxorubicin), the differential viability (reversal) is -14.3% (inactive). Further, the inhibition in test [5] is -5.95% (inactive); in test [6] it was -5.27% (inactive).

As for `C=CCNc1nnc(SC2CC(=O)N(c3ccc(OC)cc3)C2=O)s1` (centres undefined), the viability in test [1] is 107% (inactive); in test [2] it was 108% (inactive); in test [3] it was 103% (inactive); in test [4] (setting [7]) it was 111%; in test [4] (setting [8]), 103%. Besides, the differential viability (reversal) in test [4] (H69AR cells + 2 uM doxorubicin) was -8.79% (inactive). Besides, the inhibition in test [5] was -1.92% (inactive); in test [6] it was 0.73% (inactive).

Take `O=S(=O)(c1cccs1)N1CCN(Cc2nc3ccccc3s2)CC1`: the viability in test [1] was 87% (inactive); in test [2] it was 72.1% (inactive); in test [3], 84.9% (inactive); in test [4] (setting [7]), 101%; in test [4] (setting [8]), 84.9%. In addition, the differential viability (reversal) in test [4] (H69AR cells + 2 uM doxorubicin) is -16.2% (inactive). The inhibition in test [5] was 4.79% (inactive); in test [6] it was 30.2% (active).
